Data from PMC6039304 (International Journal for Parasitology: Drugs and Drug …, 2018).
Read-outs that look alike come from different tables or passages of the source.

What was measured:
[1] = system: L. infantum promastigotes; experiment: antileishmanial activity in promastigote cultures; format: cell-based, Leishmania infantum; conditions: read-out: Promastigotes IC50, 24 h
Procedure, shortened: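 The L. infantum field strain came from an infected dog spleen and was grown at 26 °C in RPMI with 10% heat-inactivated FBS and 2% penicillin/streptomycin. Promastigotes at 10^6/ml were incubated with serial dilutions of test compound for 24 h at 26 °C. Cells were then resuspended in PBS, stained with 12 μM propidium iodide and analysed by flow cytometry. IC50 is the concentration killing 50% of parasites.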

intracellular L.infantum = format: cell-based, Leishmania infantum; conditions: for IC50: read-out: Intracellular amastigotes IC50
Procedure, shortened: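 THP-1 cells were differentiated with 1 μM retinoic acid for 72 h, then infected overnight at 1:4 cell:parasite. Infected cells were purified on Histopaque 1077 (1300g, 20 min) and exposed 24 h (37 °C, 5% CO2) to serial dilutions. Infection was scored by counting % infected cells in Giemsa-stained cytospins. For combinations, peptaibol was held at 5 or 2 μM while alkylphosphocholine was varied (15–0.2 or 25–0.2 μM). CI came from linear isoboles; SI = CC50/intracellular IC50.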

trypanosomiasis = conditions: mouse model; ref Kumar et al., 1991; cited from earlier work
human RBCs = experiment: hemolytic potential on red blood cells; format: cell-based; conditions: for % hemolysis: at 100 μM of each compound; for HC50 fold higher than that of HePC / Hemolysis HC50: human RBCs; for Hemolysis HC50: 1 h, 37 °C, 50% of maximum hemolysis with water
Procedure, shortened: (§1)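 EDTA-anticoagulated blood from healthy volunteers was spun at 900 g for 10 min and the red cells washed three times in PBS. Cells were mixed 1:1 (v/v) with serial dilutions of test compound prepared in PBS, incubated 1 h at 37 °C, and centrifuged. Supernatant absorbance was read at 550 nm, with water-lysed cells as 100% hemolysis. HC50 was derived as for IC50. Combinations used the alkylphosphocholine at 15 or 25 μM plus peptaibol at 5 or 2 μM.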

[2] = system: L. infantum promastigotes; experiment: morphological changes in promastigotes; format: cell-based, Leishmania infantum; conditions: 6 h, 26 °C, at IC50; scanning electron microscopy
THP-1 monocytes = experiment: cytotoxicity in THP-1 monocytes; format: cell-based, human; conditions: for CC50: read-out: Cytotoxicity CC50, THP-1 monocytes
Procedure, shortened: (§2)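 THP-1 monocytes, maintained at 37 °C and 5% CO2 in RPMI with FBS and antibiotics, were seeded at 10^6/ml. They were incubated 24 h with serial dilutions of test compounds or combinations, resuspended in PBS, stained with 12 μM propidium iodide and counted by flow cytometry. CC50 is the concentration giving 50% of maximum cytotoxicity. Single-point combination tests used the alkylphosphocholine at 15 or 25 μM with peptaibol at 5 or 2 μM.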

[3] = system: L. infantum promastigotes; experiment: ROS production in promastigotes; format: cell-based, Leishmania infantum; conditions: compounds at IC50; 1 h, 3 h, 6 h
[4] = system: L. infantum promastigotes; experiment: mitochondrial membrane polarization in promastigotes; format: cell-based, Leishmania infantum; conditions: for ΔΨm dissipation: at 6 h, relative to control, compound alone
Procedure, shortened: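 Promastigotes (5 × 10^5/ml) were treated with test compounds or combinations at their IC50 values for 1, 3 or 6 h, then stained with 0.1 μM MitoTracker Red CMXRos for 30 min. Flow cytometry (488 nm laser, ≥10^4 cells, debris and autofluorescence excluded) scored the % of cells fluorescing above 10^2 (log scale) at 630 nm, relative to untreated control. Data came from at least 3 experiments.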

[5] = system: L. infantum promastigotes; experiment: viability of promastigotes at early stages of treatment; format: cell-based, Leishmania infantum; conditions: 6 h, compound at IC50
Procedure, shortened: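 Promastigotes (5 × 10^5/ml) were incubated 6 h with test compounds or combinations at their IC50 values. Propidium iodide was added at 12 μM and samples were run immediately by flow cytometry (≥10^4 cells). The value is % PI-stained promastigotes relative to control, mean ± SEM of at least 3 experiments.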

[6] = in humans; cited from earlier work
[7] = hemolytic potential on red blood cells; format: cell-based, human; conditions: human, red blood cells from EDTA-preserved peripheral blood
Procedure, shortened: as §1

[8] = cytotoxicity in THP-1 monocytes; format: cell-based, human; conditions: human, THP-1 monocytes
Procedure, shortened: as §2

[9] = single compound, intracellular amastigote in THP-1 monocytes, 24 h

IC50 ([1]; 26 °C) [µM]	IC50 (intracellular L.infantum; [9]) [µM]	Compound	% hemolysis (human RBCs) [%]	HC50 fold higher than that of HePC (human RBCs) [fold]	Hemolysis HC50 (human RBCs) [µM]	morphological alterations of promastigotes [2]	CC50 (THP-1 monocytes; 24 h) [µM]	ROS production in promastigotes [3]	ΔΨm dissipation [4] [%]	other results
8.7 ± 0.1	7.5 ± 0.2	antiamoebin [AAM]	52.9	2.5	94.6 ± 2.6	caused damage to the plasma membrane and altered flagellar morphology	40.3 ± 3.2	moderate levels of ROS	75	trypanocidal activity (trypanosomiasis): exhibits trypanocidal activity; fold less cytotoxic than HePC (THP-1 monocytes; THP-1 CC50 ratio): 1.4 fold; fold less cytotoxic than SZ (THP-1 monocytes; THP-1 CC50 ratio): about 1.8 fold
–	–	CCCCCCCCCCCCCCCCOP(=O)([O-])OCC[N+](C)(C)C [HePC, hexadecylphosphocholine, reference compound]	–	–	38.3 ± 2.8	did not seem to affect noticeably the morphology	–	low levels of ROS	–	PI-stained promastigotes [5]: 5.5%; IC50 ([1]; Leishmania infantum): 8.2 ± 0.7 µM; IC50 (intracellular L.infantum; Leishmania infantum, THP-1, 24 h): 1.8 ± 0.5 µM; Selectivity Index (SI), CC50/IC50 against the intracellular form (intracellular L.infantum; THP-1 CC50 / intracellular amastigote IC50): 15.8; half-life [6]: 100 to 200 h; hemolysis at 1 h, 100 µM [7]: 96.1%; % PI-stained THP-1 cells (THP-1 monocytes; 15 μM HePC or 25 μM TC52, alone or combined with 5 μM AAM or 2 μM SZ, 24 h): 27.6%; CC50 at 24 h [8]: 28.6 ± 2.5 µM; mitochondrial transmembrane potential (MitoTracker retention) ([4]; compounds at IC50, 1 h, 3 h, 6 h): significantly induce accumulation of MitoTracker above the control levels
8.2 ± 0.1	7.6 ± 1.2	suzukacillin A [SZ]	96.6	1.7	66.9 ± 2.2	–	22.5 ± 3.2	moderate levels of ROS	30	–
